Assay [1] deals with T1, Adenosine receptor A1 (Homo sapiens) (UniProt P30542).
T1 sequence (whole entry): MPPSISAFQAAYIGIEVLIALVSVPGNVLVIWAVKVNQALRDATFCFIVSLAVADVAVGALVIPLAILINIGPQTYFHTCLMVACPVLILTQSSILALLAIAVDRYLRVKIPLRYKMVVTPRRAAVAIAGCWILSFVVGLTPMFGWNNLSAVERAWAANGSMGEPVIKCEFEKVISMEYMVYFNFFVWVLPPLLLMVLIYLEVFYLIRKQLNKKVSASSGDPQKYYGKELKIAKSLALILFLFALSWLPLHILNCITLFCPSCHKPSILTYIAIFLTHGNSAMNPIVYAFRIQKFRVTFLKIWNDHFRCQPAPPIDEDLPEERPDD
Briefly: Allosteric enhancer activity score measured by its ability to stabilize the agonist-receptor-G protein ternary complex at a concentration of 100 uM. The format is functional. In short, it runs like this: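 Candidate enhancer added (100 µM) for 5 min, then dissociation started with 8-cyclopentyltheophylline plus GTPγS. Residual bound agonist after 10 min counted by filtration. Score = 100 × (B − Bo)/(Beq − Bo).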

For assay [2], the target named is T1, Adenosine receptor A1 (Homo sapiens). Briefly: Inhibition of [3H]CPX binding to membrane of CHO-K cells stably expressing human adenosine A1 receptors. It is filed as cell membranes. Set-up: concentration or dose not given beside the values. Particulars: concentration not given here. In short, it runs like this:
(§1)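 Triplicate assays with membranes (15 µg protein) from CHO-K cells expressing human A1AR. Buffer was 10 mM HEPES pH 7.4 with 1 mM EDTA, adenosine deaminase 1 u/mL, [3H]CPX (4 nM in membrane aliquot), and enhancer added as 200 µM in 10% DMSO. Footnote gives enhancer at 100 µM. NECA defined nonspecific binding. Incubated 3 h at room temperature, then filtered and counted.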

Assay [3] has the same target. Briefly: Inhibition of [3H]CPX binding to CHO-K cell membrane expressing human Adenosine A1 receptor. It is filed as cell membranes. Also on record: concentration or dose not given beside the values. Particulars: concentration not given here. In short, it runs like this: as §1

This note sets out measurements from ChEMBL document CHEMBL1136003, “2-Amino-3-aroyl-4,5-alkylthiophenes: agonist allosteric enhancers at human A(1) adenosine receptors” (J Med Chem, 2002).

One may read the inhibition as the share of the control response that was lost under treatment.

`Nc1sc2c(c1C(=O)c1ccc(Cl)cc1)CCCC2`: the AE Score in assay [1] stood at 68%. The same compound displayed an inhibition in assay [2] of 69%.
Take `COc1ccc(C(=O)c2c(N)sc3c2CCCCC3)cc1`: the AE Score in assay [1] turned out to be 85%.
`Nc1sccc1C(=O)c1ccc2ccccc2c1`: in assay [1], the AE Score is 3.2%.
For `CCOC(=O)c1c(N)sc2c1CCCC2`, in assay [1], the AE Score amounted to 3.5%. The compound also returned an inhibition in assay [2] of 53%.
Regarding `Nc1sc2c(c1C(=O)c1cccc(Br)c1)CCC2`, the AE Score in assay [1] is 68%. In addition, the inhibition in assay [3] came to 36%.
Taken in the same sequence, the figures for `Nc1sc2c(c1C(=O)c1cccc(Cl)c1)CCC2` were 13% and 56%.
Consider `Nc1sc2c(c1C(=O)c1ccc(F)cc1)CCCCC2`, for which the AE Score in assay [1] was 22%.
Same read-out and setting: then `Nc1sc2c(c1C(=O)c1ccc3ccccc3c1)CCCC2`, with 86%.
In the case of `Nc1sc2c(c1C(=O)c1ccc(Br)cc1)CCCC2`, the AE Score in assay [1] was found to be 83%. Further, the inhibition in assay [2] stood at 61%.
Taken in the same sequence, the figures for `COc1cccc(C(=O)c2c(N)sc3c2CCCCC3)c1` were 99% and 13%.
For `N#Cc1ccc(C(=O)c2c(N)sc3c2CCCC3)cc1` the same measures were 19% and 21%.
On to `CCOC(=O)c1c(N)sc2c1CCC2`, for which the AE Score in assay [1] turned out to be 0.4%. In assay [3], this compound displayed an inhibition of 58%.
For `Nc1sc2c(c1C(=O)c1ccc(Br)cc1)CCC2` the same measures were 62% and 20%.
Regarding `Nc1sc2c(c1C(=O)c1ccccc1)CCC2`, the AE Score in assay [1] was 20%. This compound showed an inhibition in assay [3] of 56%.
Consider `Cc1sc(N)c(C(=O)c2ccccc2)c1C`, for which the AE Score in assay [1] was determined as 9%.
On the same count and under the same terms, then `Nc1sccc1C(=O)c1ccc(Cl)cc1`, with 0%.
Regarding `Nc1sc2c(c1C(=O)c1cccc(Br)c1)CCCC2`, the AE Score in assay [1] was found to be 49%. Moreover, the inhibition in assay [3] came out at 49%.
Consider `Cc1sc(C(=O)O)c(C(=O)c2ccccc2)c1C`, for which the AE Score in assay [1] was 0%.
On the same count and under the same terms, then `Cc1sc(C(=O)O)c(C(=O)c2cccc(C(F)(F)F)c2)c1C`, with 0%.
The same measure, in the same setting: next, `Nc1sc2c(c1C(=O)c1ccc3ccccc3c1)CCCCC2`: 75%; `Nc1sccc1C(=O)c1cccc(F)c1`: 0%.
For `CCOC(=O)c1c(N)sc2c1CCCCC2`, in assay [1], the AE Score amounted to 0.3%. In assay [2], this compound returned an inhibition of 38%.
Taken in the same sequence, the figures for `Nc1sc2c(c1C(=O)c1ccc(Br)cc1)CCCCC2` were 86% and 7%.
Turning to `Cc1sc(N)c(C(=O)c2cccc(C(F)(F)F)c2)c1C`, the AE Score in assay [1] was 19%. Also, the inhibition in assay [3] came out at 42%.
In the case of `Nc1sc2c(c1C(=O)c1cccc(I)c1)CCCCC2`, in assay [1], the AE Score was found to be 86%.
On the same count and under the same terms, then `Nc1sc2c(c1C(=O)c1cccc3ccccc13)CCCCC2`, with 81%.
In the case of `Cc1ccc(C(=O)c2c(N)sc3c2CCCC3)cc1`, in assay [1], the AE Score came to 19%. This compound also showed an inhibition in assay [2] of 36%.
`Nc1sc2c(c1C(=O)c1ccc(C3CCCCC3)cc1)CCCC2`: the AE Score in assay [1] was determined as 99%. The same compound gave an inhibition in assay [2] of 47%.
`Nc1sc2c(c1C(=O)c1ccc(Cl)cc1)CCCCC2`: the AE Score in assay [1] came out at 65%.
On the same count and under the same terms, next, `Cc1sc(C(=O)O)c(C(=O)c2ccc(-c3ccccc3)cc2)c1C`: 0%.
Still for that read-out and setting: then `Nc1sc2c(c1C(=O)c1ccc(-c3ccccc3)cc1)CCCC2`, with 33%; and `Nc1sccc1C(=O)c1ccc(Br)cc1`, with 0.8%.
Same read-out and setting: next, `Nc1sc2c(c1C(=O)c1ccc(Cl)cc1)CCC2`: 70%; `Cc1sc(N)c(C(=O)c2cccc(Br)c2)c1C`: 16%.
Consider `Nc1sc2c(c1C(=O)c1cccc(Cl)c1)CCCCC2`, for which, in assay [1], the AE Score worked out at 65%. The same compound yielded an inhibition in assay [2] of 10%.
In the case of `Nc1sc2c(c1C(=O)c1cccc(F)c1)CCC2`, in assay [1], the AE Score is 16%.
Still for that read-out and setting: next, `Nc1sccc1C(=O)c1cccc(Br)c1`: 0.2%; `Nc1sccc1C(=O)c1ccc(Cl)c(Cl)c1`: 1.7%.
The same measure, in the same setting: then `Nc1sc2c(c1C(=O)c1ccc(C3CCCCC3)cc1)CCCCC2`, with 77%.
Take `Nc1sc2c(c1C(=O)c1ccc(F)cc1)CCC2`: the AE Score in assay [1] was 22%. In assay [3], this compound had an inhibition of 40%.
For the compound `Nc1sc2c(c1C(=O)c1ccccc1)CCCC2`, in assay [1], the AE Score came to 19%. For the same compound, the inhibition in assay [2] turned out to be 42%.
With `Cc1sc(N)c(C(=O)c2cccc(Cl)c2)c1C`, in assay [1], the AE Score was found to be 14%.
On the same count and under the same terms, next, `Nc1sc2c(c1C(=O)c1ccc(-c3ccccc3)cc1)CCC2`: 38%; `Cc1cc(C)c(C(=O)c2c(N)sc(C)c2C)c(C)c1`: 0%.
Same read-out and setting: next, `Nc1sc2c(c1C(=O)c1ccc(-c3ccccc3)cc1)CCCCC2`: 88%; `Nc1sccc1C(=O)c1cccc(Cl)c1`: 0%.
As to `Nc1sc2c(c1C(=O)c1ccc(I)cc1)CCCC2`, in assay [1], the AE Score worked out at 86%. For the same compound, the inhibition in assay [2] stood at 62%.
`Nc1sc2c(c1C(=O)c1cccc(Cl)c1)CCCC2`: in assay [1], the AE Score stood at 70%. For the same compound, the inhibition in assay [3] turned out to be 78%.
Regarding `Cc1sc(N)c(C(=O)c2ccc(-c3ccccc3)cc2)c1C`, the AE Score in assay [1] is 12%.
Consider `Nc1sc2c(c1C(=O)c1cccc(Br)c1)CCCCC2`, for which the AE Score in assay [1] is 78%. This compound had an inhibition in assay [2] of 7%.
With `Nc1sccc1C(=O)c1ccccc1`, the AE Score in assay [1] turned out to be 0.2%. Moreover, the inhibition in assay [3] was determined as 15%.
For the compound `Nc1sc2c(c1C(=O)c1ccc(I)cc1)CCCCC2`, the AE Score in assay [1] came out at 96%. The same compound had an inhibition in assay [2] of 9%.
Taken in the same sequence, the figures for `Nc1sc2c(c1C(=O)c1ccc3ccccc3c1)CCC2` were 31% and 21%.
`Cc1sc(N)c(C(=O)c2cccc(F)c2)c1C`: the AE Score in assay [1] stood at 0%.
Regarding `Nc1sc2c(c1C(=O)c1ccccc1)CCCCC2`, in assay [1], the AE Score came to 13%. Moreover, the inhibition in assay [2] came to 68%.
On to `Nc1sccc1C(=O)c1ccc(F)cc1`, for which, in assay [1], the AE Score amounted to 0%.
Take `Nc1sc2c(c1C(=O)c1cccc(F)c1)CCCC2`: the AE Score in assay [1] was found to be 22%. Further, in assay [3], the inhibition came out at 35%.
In the case of `Cc1cccc(C(=O)c2c(N)sc(C)c2C)c1`, the AE Score in assay [1] was 18%.
Take `Nc1sc2c(c1C(=O)c1ccc(F)cc1)CCCC2`: the AE Score in assay [1] stood at 17%. The compound further came in with an inhibition in assay [2] of 56%.
